# Most compounds without a hit are left out; they make up all but 3.6% or so of the library.
# UCH37 inh: inhibitors of human deubiquitinating enzyme UCH37; Q9Y5K5; purified proteasome/UCH37, Ub-AMC cleavage fluorescence; inhibition, % (no concentration beside the values); 330,000 tested, 0.33% active; AID 588478;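 active = mean inhibition over replicate wells above about 20%, limit read from the data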;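 also: 0% = compound-free wells with enzyme and 100% = wells lacking proteasome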
#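 Material: human UCH37 enzyme supplied as purified proteasome complex. Measure: % inhibition of Ub-AMC cleavage fluorescence. Medium: pH 7.4 Tris-HCl (50 mM) with ovalbumin, ATP-MgCl2, DTT. Times: 30 min preincubation with enzyme, 25 min cleavage at room temperature. Detection: AMC fluorescence intensity at 355/460 nm.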
# ATG4B inh: ATG4B (human) cysteine protease inhibition; AID 504462; Q9Y4P1; ATG4B cleavage of LC3-PLA2, NBD-HPC fluorescence, 1 h; inhibition, % at 8.33 µM; 340,000 tested, 0.51% active; in the data active = inhibition above about 40%
# Target sequence (Q9Y4P1 whole entry, looked up): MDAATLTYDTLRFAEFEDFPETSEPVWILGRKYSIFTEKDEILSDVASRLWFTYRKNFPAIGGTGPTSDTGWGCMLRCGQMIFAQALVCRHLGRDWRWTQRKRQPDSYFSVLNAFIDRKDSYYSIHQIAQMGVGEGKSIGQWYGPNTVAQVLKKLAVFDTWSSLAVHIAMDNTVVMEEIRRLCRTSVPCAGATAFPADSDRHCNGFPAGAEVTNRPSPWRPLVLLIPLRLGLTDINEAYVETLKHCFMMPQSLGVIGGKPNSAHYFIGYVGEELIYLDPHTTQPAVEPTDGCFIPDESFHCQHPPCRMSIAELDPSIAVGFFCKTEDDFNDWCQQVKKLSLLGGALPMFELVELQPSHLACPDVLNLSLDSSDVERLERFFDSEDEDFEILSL
# SENP1 FRET inh: SENP1 (human) catalytic domain inhibition; recombinant SENP1 catalytic domain, CyPet-SUMO1-YPet FRET cleavage; inhibition, % at 10 µM; 360,000 tested, 0.21% active; AID 624204;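 active = inhibition at least 30% at 10 µM, raw YFP signal under a set limit, fluorescence ratio 0.5 to 1.5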;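 also: 0% = enzyme with DMSO and 100% = no enzyme wells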
# Target sequence (Q9P0U3 419-644 limits assumed): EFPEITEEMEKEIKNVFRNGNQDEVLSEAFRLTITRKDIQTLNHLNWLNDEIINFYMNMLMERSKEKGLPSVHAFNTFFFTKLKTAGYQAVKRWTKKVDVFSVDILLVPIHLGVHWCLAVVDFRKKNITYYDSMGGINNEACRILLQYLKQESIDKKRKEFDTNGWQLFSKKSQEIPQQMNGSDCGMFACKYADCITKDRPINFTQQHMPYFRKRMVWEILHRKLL
#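 Controls: no-enzyme wells low, DMSO-plus-enzyme wells high control. Test system: human recombinant His6-tagged SENP1 catalytic domain enzyme. Reagent: SFCypet-SUMO1-SFYpet FRET protein substrate, 25 nM final. Doses: one dose per compound, 10 µM, 0.5% DMSO. Detection: FRET, CFP and YFP emission. Timing: 50 min reaction at room temperature.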
# NR3A LBD binder: modulators (binders) of human NR3A ligand-binding domain | NR3A LBD differential scanning fluorimetry, Tm shift; 0% = protein alone, 100% = glycine-bound protein | Tm shift relative to glycine control, % at 25 µM | 340,000 tested, 2.5% active | AID 1259313;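 active = melting temperature shift of at least 10% of the positive control shift, at one fixed dose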
# NadD inh: NadD (S. aureus) enzyme inhibition; inhibition, % at 20 µM; purified NadD enzyme, colorimetric absorbance read-out; AID 602399; 360,000 tested, 0.78% active; in the data active = inhibition above about 26%
# An asterisk follows results filed as active; i = inactive; / = no result given.
SMILES,UCH37 inh,ATG4B inh,SENP1 FRET inh,NR3A LBD binder,NadD inh
O=C(CSc1nc2c(sc3ccccc32)c(=O)n1CCO)NCc1ccco1,-15,1,1,0,-1
CCCCCCCCCc1nc2sc3c(c2c(=O)n1NC(=O)c1ccccc1[N+](=O)[O-])CC(C)(C)OC3,3,-10,2,20*,18
Cc1ccc(Nc2nnc(SCC(=O)Nc3ccc(S(=O)(=O)N4CCOCC4)cc3)s2)cc1,5,-16,-3,33*,19
CC(=O)Nc1nc2cc3c(cc2s1)OCO3,1,-6,1,-1,-4
CCc1ccc(OCC(=O)NN=C(C)c2ccc3c(c2)OCCO3)cc1,4,/,/,/,/
Cc1cccc(C(=O)Oc2ccc(/C=N/NC(=O)c3cc(O)cc(O)c3)cc2)c1,/,24,3,14*,16
CN(C)C=NC(=S)Nc1ccc(F)cc1,5,/,/,/,/
COc1ccccc1/C=C/C=NNC(=O)Cc1cccn1C,2,/,/,/,/
CC(C)c1ccc(CN2CC(C(=O)Nc3ccccc3)CC2=O)cc1 (stereo not given),7,-6,1,15*,-7
O=C(/C=C/c1ccc(OC(F)F)cc1)Nc1cccc(S(=O)(=O)N2CCOCC2)c1,2,-19,1,20*,-8
O=C(NN=Cc1ccc(COc2ccc([N+](=O)[O-])cc2)o1)c1ccc(Cl)cc1,4,/,/,/,/
COc1cc(C(=O)Nc2nc(-c3ccc(Cl)cc3)c(C)s2)ccc1OCC(=O)Nc1ccc(F)cc1,/,-8,1,18*,23
S=C1NCN(Cc2cccnc2)CN1,4,-2,1,0,-3
CC(=O)c1ccc(NC(=O)Nc2ccc([N+](=O)[O-])cc2)cc1,6,7,1,-1,-4
Cc1c(C(=O)N/N=C/c2cccc(O)c2)nnn1-c1nonc1N,/,-14,3,12*,-4
CC(=NNc1nnc(-c2ccccc2)c(-c2ccccc2)n1)c1cccc([N+](=O)[O-])c1,7,/,/,/,/
COc1cc(C(=O)N/N=C/c2ccc3c(c2)c2ccccc2n3C)ccc1O,/,-19,-1,38*,21
O=C(O)c1ccc(NN=Cc2ccc(OC(=O)c3ccccc3Cl)cc2)cc1,-9,/,/,/,/
Cc1ccc(NC(=O)CCC(=O)NN=Cc2ccccc2O)cc1,-9,/,/,/,/
Cc1ccc(C=NNC(=O)CNC(=O)c2ccc(S(=O)(=O)N(C)C)cc2)cc1,3,/,/,/,/
CCn1cc([N+](=O)[O-])c(C(=O)N2N=C(c3ccc4ccccc4c3)CC2c2cc(Br)ccc2O)n1 (stereo not given),2,-9,0,6,40*
O=C(/C=C\c1ccccc1[N+](=O)[O-])Nc1ccccc1,4,-5,1,14*,-11
C=CCOc1ccc(/C=C2\SC(N)=NC2=O)cc1OC,0,-7,3,1,-2
CCc1cccc2sc(NC(=O)C3CC3)nc12,2,-4,1,12*,-3
Cc1ccc(CNC(=O)Cn2nnc(C(=O)Nc3cc(C)ccc3C)c2N)cc1,3,-4,3,15*,0
SMILES,UCH37 inh,ATG4B inh,SENP1 FRET inh,NR3A LBD binder,NadD inh
COc1cc(C=NNC(=O)CNC(=O)c2cccc([N+](=O)[O-])c2)ccc1O,1,/,/,/,/
O=C(NCc1ccco1)c1cc(-c2ccc(F)cc2)on1,1,-1,-1,-1,-6
O=C(c1ccc([N+](=O)[O-])cc1)N1CCC(n2nnc3cc(F)ccc32)CC1,5,-8,-1,1,-3
CCN(CC)S(=O)(=O)c1ccc(NC(=O)COC(=O)c2cc(S(=O)(=O)Nc3ccc(OC)cc3)ccc2O)cc1,-6,-3,-1,21*,26
COc1ccc(NC(=O)Nc2cccc(OC)c2)cc1,2,-7,2,25*,-2
O=C(NNC(=O)c1cc(-c2ccccc2)nc2ccccc12)Nc1cccc(Cl)c1,2,14,4,26*,10
Cc1cnc2ncc3sccc3c2c1,2,-2,-1,2,3
OCCN1CCN(c2nc(-c3ccccc3O)nc3ccccc23)CC1,8,-8,1,19*,-8
O=C(N/N=C/c1cccnc1)c1ccc(Cl)c(Cl)c1,/,5,2,14*,-6
Cc1ccc2[nH]c(O)c(N=NC(=O)c3ccc(NS(=O)(=O)c4cccs4)cc3)c2c1,6,5,-2,6,43*
Fc1ccc(C=NNC(=S)Nc2cccnc2)cc1F,-1,/,/,/,/
CC(C)(C)c1cc[n+](-c2[nH]c(=O)sc2C=NNC(=O)c2ccccc2[O-])cc1,5,/,/,/,/
Cc1cc(C)nc(NC(=NCCc2c[nH]c3ccccc23)NC(=O)Nc2ccccc2)n1,3,-18,1,10*,19
COc1cccc2cc(C(=O)Nc3ccccc3C)c(=NNS(=O)(=O)c3ccccc3)oc12,6,/,/,/,/
c1ccc(NN=C(Cc2nc3ccccc3[nH]2)c2ccccc2)cc1,2,/,/,/,/
Cc1ccc2[nH]c(=O)c(C(c3nnnn3CC3CCCO3)N3CCCc4ccccc43)cc2c1 (stereo not given),4,3,-35,19*,5
CN(C)NC(=S)Nc1cccc(C(F)(F)F)c1,5,-4,3,0,6
COc1cccc(CN(CCC(C)C)S(=O)(=O)c2cc(Br)ccc2Br)c1,/,1,1,15*,5
CC(=NNC(=O)c1c[nH]c2ccccc12)c1ccco1,5,/,/,/,/
O=C(COC(=O)c1ccco1)Nc1ccccc1,-6,-6,-1,0,4
COc1ccc(Cl)cc1C(=O)Nc1cccnc1,0,-1,2,1,0
S=C(NCCc1cccc(Cl)c1)NC1CCCCC1,3,32,1,12*,1
O=C1c2cccc3cc([N+](=O)[O-])cc(c23)C(=O)N1CCN1CCCC1,/,-3,70*,-1,-2
COc1ccc(C=NNC(=O)CCN2CCN(c3ccccc3)CC2)cc1OC,4,/,/,/,/
O=C(Nc1cccc([N+](=O)[O-])c1)c1ccc2ccccc2c1O,2,1,3,26*,-8
O=C1CC(C(=O)Nc2ccc(Br)cc2)S/C(=N\N=Cc2ccco2)N1 (stereo not given),8,/,/,/,/
COc1cc2c(cc1NC(=O)COC(=O)CNS(=O)(=O)c1ccc(C)cc1)oc1ccccc12,1,-19,1,-2,6
NC(=O)c1ccsc1NC(=O)COC(=O)c1ccc([N+](=O)[O-])o1,1,-2,-1,12*,1
COc1ccc(C(=NO)C(=NO)c2ccc(OC)cc2)cc1,2,/,/,/,/
